One compound from publication PMC5587398 (Journal of pharmaceutical and biomedical analysis, 2017) can be followed below.

Series [1] is described as follows: Pharmacokinetic study in mice after single oral dose. In kind it is in vivo, male C57BL/6 mice. In outline:
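Male C57BL/6 mice (~30 g; 12 total, n=4 per time point) got a single 30 mg/kg gavage, 10 mL/kg, in 20 mM citric buffer (pH~3). K2EDTA blood was drawn at 0.167–24 hr and the plasma stored at -80°C. Plasma was precipitated with ACN/MeOH 7/3 containing deuterated IS, then run on HILIC amide +ESI SRM (0.01–25 µM calibration). Non-compartmental parameters were taken from mean concentrations per time point.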

A short description of series [2]: Pharmacokinetic study in rats after single oral dose. In kind it is in vivo, male Sprague-Dawley rats. The conditions noted are these: plasma. In a few lines:
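Male Sprague-Dawley rats (~300 g, n=4) got a single 30 mg/kg oral gavage, 10 mL/kg, in 20 mM citric buffer (pH~3). K2EDTA blood was drawn at 0.167, 0.5, 1, 2, 3, 5, 7 and 24 hr, and plasma was stored at -80°C. Analysis used IS-containing ACN/MeOH precipitation and HILIC-UPLC-MS/MS. Non-compartmental analysis used linear-trapezoidal AUC; t1/2 = 0.693/λ, with λ from ≥3 terminal points.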

[3] abbreviates: male, C57BL/6, mouse, plasma, po, 30 mg/kg.
Setting [4] is: male, Sprague-Dawley, rat, po, 30 mg/kg.

Turning to `NC1=NCCN1CC(=O)O` [cyclocreatine, 1-Carboxymethyl-2-iminoimidazolidine], the half-life in series [1] (male, C57BL/6 (mice), Sprague-Dawley (rats), mouse, plasma, po, 30 mg/kg) is 7 to 8 h. Besides, in series [1] (setting [3]), the AUC(0-inf) is 84100 ng·h/mL, the Cmax came to 5620 ng/mL and the Tmax was determined as 5 h. Also, the “absorption after PO administration” value in series [1] (rodents (mice and rats), PO administration, summary statement) is recorded as “well absorbed”. The “t(1/2)” value in series [2] (male SD rats (n=4), 30 mg/kg PO single dose, mean ± SD) was found to be 7.9 ± 0.9 h. Besides, in series [2] (setting [4]), the AUC(0-inf) came to 91700 ± 18000 ng·h/mL, the Cmax came out at 13300 ± 2600 ng/mL and the Tmax stood at 0.58 ± 0.48 h.
